Laboratory results from ChEMBL document CHEMBL4513216, “Probing the Open Global Health Chemical Diversity Library for Multistage-Active Starting Points for Next-Generation Antimalarials” (ACS Infect Dis, 2020).

Assay: Toxicity liver stage against HepG2, at 10uM
Format: cell-based
Set-up: test concentration 10 uM, cell line HepG2-A16-CD81EGFP
Settings: human, HepG2-A16-CD81EGFP cells; read-out: INHIBITION
Outline: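 Uninfected HepG2-A16-CD81EGFP cells, 3 × 10^3 per well, 1536-well, plated on prespotted compound at 10 μM final, parasite-free screening media added to match infected plates; puromycin 10 μM positive, DMSO 0.5% negative; run in parallel with 48 h PbLuc assay at 37 °C, 5% CO2; viability by CellTiter-Glo luminescence, normalized to controls.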

| Compound | cytotoxicity at 10 µM [%] |
| --- | --- |
| CCOc1ccc(CN2C(=O)CC3(CCCC3)C2=O)nc1 | -4.01 |
| CCOC1CC2(CCN(Cc3cnn(C)c3)CC2)c2ccc(C)cc21 (configuration not stated) | 4.62 |
| COC(=O)C1CCN(C(=O)Cn2ccc(-c3ccsc3)n2)CC1 | -6.58 |
| Cn1ccc(C(=O)NC2CCC23CCN(C(=O)c2ccccn2)CC3)c1 (configuration not stated) | -71.7 |
| CCS(=O)(=O)N1CCC2(CC1)CC(Oc1ccccn1)CO2 (configuration not stated) | -1.58 |
| c1ccc(CN2CCC3(CC2)CC(Oc2cccnc2)C3)nc1 | -111 |
| O=C(NC1CC1)N1C[C@H]2CN(Cc3cccc(F)c3)C(=O)[C@H]2C1 | -70.5 |
| CC(=O)N1CCN(c2cc(CCNC(=O)C(C)C)nc(C3CC3)n2)CC1 | -21.3 |
| CC(NCc1cccc(S(=O)(=O)N(C)C)c1)c1ccccn1 (configuration not stated) | -10.5 |
| N#Cc1cccnc1N1CCCN(C(=O)CCn2cccn2)CC1 | 2.81 |
| C=C(C)COc1ccccc1NC(=O)N1CCOCC(CO)C1 (configuration not stated) | -1.57 |
| CCOc1ccc(C#N)cc1NCC(=O)NC(=O)Nc1ccccc1 | -11.8 |
| CSCCNC(=O)c1ccc(OC2CCN(CC(C)(C)C)CC2)c(Cl)c1 | -10.9 |
| COCCOc1ccc(CNc2nc3ccccc3o2)cn1 | 7.45 |
| O=C(NCCn1ccc(-c2ccccn2)n1)C1CCC1 | 4.23 |
| O=C(Nc1ccccc1F)C1=NOC2(CCNCC2)C1 | 2.93 |
| Cc1cc(C2CCCN2Cc2cccc(C(=O)Nc3nccs3)c2)no1 (configuration not stated) | -4.12 |
| NC1(CN2CCCCC2)CCCCC1 | 1.46 |
| O=C(C1CCOCC1)N1CCc2ncc(CN3CCCC3)n2CC1 | -76.1 |
| c1ccc(O[C@@H]2CO[C@@]3(CCCN(CC4CCOCC4)C3)C2)nc1 | -82.6 |
| CC(C)c1noc(-c2ccnc(-n3cnc(C(=O)O)c3)c2)n1 | 0.715 |
| Cc1ccc(CN(CCN(C)C)Cc2nc3ccccc3[nH]2)s1 | 3.34 |
| O=C1CCC2(CCCN(C(=O)c3cscn3)C2)CN1CCc1c[nH]cn1 (configuration not stated) | -13 |

| Compound | cytotoxicity at 10 µM [%] |
| --- | --- |
| CC(CO)CN(Cc1ccccc1)Cc1cnc2ccccc2n1 (configuration not stated) | 6.6 |
| O=C(NC1CCS(=O)(=O)c2ccccc21)c1sccc1C1CC1 (configuration not stated) | 3.63 |
| CCC1CN(CC(=O)NC(C)C)CCO1 (configuration not stated) | 2.16 |
| COCC(=O)NCc1cc2n(n1)CCCN(CCCC1CCCC1)C2 | -5.01 |
| COc1cccc(CNC(=O)CN2CCCCC2Cn2cccn2)c1 (configuration not stated) | 2.77 |
| CO[C@H]1COCCN(C(=O)c2ccc(C(F)(F)F)cc2)C1 | 4.94 |
| COCCn1ccc2ccc(C(=O)N3CCN(C(C)=O)CC3)cc21 | -8.6 |
| CCSc1cc(C(=O)NC2CCN(C(=O)c3ccncc3)CC2)ccn1 | 5.88 |
| CCC(CC)C(=O)N1CCC(c2nn(CCN)c3nccnc23)C1 (configuration not stated) | -25.5 |
| Cc1cc(C)n(CC(C)CNC(=O)N(C)Cc2ccco2)n1 (configuration not stated) | 4.47 |
| Cc1nccc([C@@H]2C[C@@H]3CCN(Cc4cccs4)C[C@H]3O2)n1 | -143 |
| COc1ccc(C[C@H]2CN(C(=O)C3CC3)CC[C@H]2OC)cc1 | 2.67 |
| O=C1CCCN1Cc1nc(-c2ccsc2)no1 | -5.41 |
| CCn1cnnc1CNC(=O)N1CCCCCC1 | -7.36 |
| Cc1ccc2nc(C)cc(C(=O)N3C[C@H]4CCC[C@@]4(CO)C3)c2c1 | 2.53 |
| Cc1cccc(OCCNC(=O)Cn2ccc(C)cc2=O)c1 | -1.63 |
| CC(C)Cc1noc(CN2CCN(C(=O)c3cccc(F)c3)CC2)n1 | -5.7 |
| c1cc(CCNc2ncc(-c3cnccn3)c(C3CC3)n2)ccn1 | 13.5 |
| Cc1noc(C)c1C(=O)N1CCC(n2cccn2)CC1 | 3.82 |
| CCc1cnc(CN(C(C)=O)C2CCN(CCc3ccccn3)C2)o1 (configuration not stated) | -2.72 |
| CCC[C@H]1CN(Cc2ccccc2C#N)C[C@@H]1NS(C)(=O)=O | -11 |
| O=C(NCC1CC1)C1CN(C(=O)c2cccc(Cl)c2)CC12CCOCC2 (configuration not stated) | 1.18 |
| CS(=O)(=O)N1CCc2nc(NC(=O)Nc3c(F)cccc3F)sc2C1 | -10.4 |

| Compound | cytotoxicity at 10 µM [%] |
| --- | --- |
| O=C(O)Cn1ccc2c(Cl)cccc21 | 0.308 |
| COc1ccc(NC(=O)c2cccc(OC)c2OC)cc1 | 18.5 |
| Cc1cc(C(=O)N2CCCC2c2nnc3n2CCCCC3)no1 (configuration not stated) | -14 |
| Cn1ccnc1CN1CCC2(CC1)CC(N1CCCC1)c1ccccc12 (configuration not stated) | 7.24 |
| Cc1ccccc1NC(=O)CCNC(=O)c1ccoc1 | -0.714 |
| CNC(=O)c1nc(CN2CCOC(CCCC(C)C)C2)no1 (configuration not stated) | -2.25 |
| Cc1cc(C)n(CC2CCCCN2C(=O)c2ccc3nncn3c2)n1 (configuration not stated) | 0.168 |
| Cc1ccc(CNCc2c[nH]nc2C(C)(C)C)c(OC2CCOC2)c1 (configuration not stated) | 13.8 |
| COCCNc1cccc(C2CCCN2)n1 (configuration not stated) | -25.9 |
| COc1ccccc1C(C)N(C)Cc1nc2c(cnn2C)c(=O)[nH]1 (configuration not stated) | -9.1 |
| CC(=O)N1CCO[C@@H]2CN(C(=O)c3ccc4ncccc4c3)CC[C@@H]2C1 | 8.22 |
| Cc1ccccc1C1CCN(C(=O)CCNS(C)(=O)=O)C1 (configuration not stated) | -1.03 |
| O=C(NCC(CO)Cc1ccc(Cl)cc1)c1ccncc1F (configuration not stated) | -4.84 |
| Cc1nc(C)c(C)c(N2CCC(O)(c3ccc(F)cc3)CC2)n1 | -6.08 |
| Cc1cc(C2CCCN2Cc2cc(=O)n(C)c(=O)n2C)on1 (configuration not stated) | -4.72 |
| CN1CCN(Cc2cn3c(n2)CN(Cc2ccncc2)CC3)CC1 | -94.8 |
| c1ccc(N2CCCC(c3nc(-c4cccnn4)no3)C2)nc1 (configuration not stated) | -3.42 |
| c1ccc(-c2cc(CN3CCCC(Cn4cncn4)C3)on2)cc1 (configuration not stated) | -15.9 |
| c1cnnc(N2CCCC2CNc2ncnc3c2CCC3)c1 (configuration not stated) | -0.626 |
| Nc1ncccc1CN1C[C@H]2OC(=O)N(Cc3ccccn3)[C@H]2C1 | 13.9 |
| CN1CCC(Cc2nc(-c3cnccn3)n(Cc3ccccc3)n2)CC1 | 1.21 |
| CCOc1c(F)cccc1C(=O)N(C)CCn1cccn1 | 3.76 |
| O=C(c1noc2c1CCCC2)N1CCCC(c2nccs2)C1 (configuration not stated) | -2.66 |

| Compound | cytotoxicity at 10 µM [%] |
| --- | --- |
| Cc1cnn(CC2CN(c3ncnc4ccsc34)CCO2)c1 (configuration not stated) | 53.2 |
| Cc1cc(Cn2c(=O)c3c(C(F)(F)F)cc(C)nc3n2C)on1 | -0.976 |
| CC1CCN(Cc2cc(=O)[nH]c(=O)[nH]2)CC1 | 9.95 |
| CCS(=O)(=O)c1ccccc1C(=O)NCC1Cc2ccccc2O1 (configuration not stated) | -0.561 |
| COC(=O)C1CCN(C(=O)c2cccc(NS(C)(=O)=O)c2C)CC1 | -6.71 |
| CSCc1cc(F)ccc1CNC(=O)N1CCC(CO)CC1 | 1.82 |
| C[C@@H]1CN(Cc2cc3ccccc3n2C)CC[C@@]1(O)C1CC1 | -2.07 |
| COCCC(=O)N1CCN(CC2CC2)c2ncccc2C1 | -96.7 |
| CC(C)(C)S(=O)(=O)c1ccc(N2CCN(c3ccccn3)CC2)nn1 | -3.3 |
| O=C(CNCc1ccccc1Cn1cccn1)Nc1cnccn1 | 8.11 |
| CCN1CCN(C(=O)c2scnc2C)CC1 | 11.7 |
| N#Cc1c(F)cccc1N1CCN(C(=O)Nc2nncs2)CC1 | -0.908 |
| Cc1ccc(OC2(C(=O)NC(C)c3csc(C)n3)CCNCC2)cc1 (configuration not stated) | -0.432 |
| c1cc(-c2ccc3c(c2)C2(CC3)CCN(c3nncs3)CC2)ccn1 | 1.13 |
| Cc1cnc(CNC(=O)N(CCCO)C2CCc3ccccc32)s1 (configuration not stated) | -17.2 |
| CC(O)C1CCN(C(=O)Nc2nc(-c3ccccc3)ns2)CC1 (configuration not stated) | -135 |
| Cc1cc(C(=O)N2CCCN(Cc3nccn3C(C)C)CC2)no1 | -2.72 |
| COc1ccc(COCC(O)CNC(=O)c2ccc(C#N)cc2)cc1 (configuration not stated) | 0.561 |
| NC(=O)C1CCN(C(=O)NCc2cccnc2OC2CCCC2)C1 (configuration not stated) | -7.12 |
| Cc1cnc(CN2CCCC2c2noc(C(C)C)n2)cn1 (configuration not stated) | -15.1 |
| CN(C)c1cccc(CNCc2ccc(N3CCOCC3)cc2)c1 | 11.3 |
| COc1ccc(Cl)cc1-c1cc(NC(=O)CNC(=O)C2CC2)[nH]n1 | -3.61 |
| CCSc1cncc(N2CCC(C(=O)Nc3ccccn3)CC2)n1 | 26.3 |

| Compound | cytotoxicity at 10 µM [%] |
| --- | --- |
| CC[C@H](C)Nc1ncc(-c2cccc(NC(=O)CNC)c2)cn1 | -4.97 |
| CNC(=O)c1cccc(C2CNCCN2C)c1 (configuration not stated) | 2.91 |
| Cn1cc(-c2cnc(N3CCOCC3)nc2)cc1C(=O)N1CCCC1 | -10.6 |
| CCc1nnc(N2CCN(c3ccccc3)C(=O)C2)o1 | -8.74 |
| CN(C)C(=O)CN1CCO[C@H]2CN(Cc3cccc(F)c3)C[C@H]21 | -97.2 |
| CC(C1CCN(Cc2ccccc2OC(F)F)CC1)N1CCOCC1 (configuration not stated) | -7.4 |
| COCCS(=O)(=O)N(Cc1ccsc1)c1ccccc1 | -4.76 |
| Cc1ccnc(N2CCN(C3CCS(=O)(=O)C3)CC2)n1 (configuration not stated) | -2.71 |
| Cc1ccc2c(c1)C1(CCNCC1)CN2C(=O)CN(C)C | 0.513 |
| Cc1cnn(CCNCc2csc(-c3ncccn3)n2)c1 | -7.48 |
| O=C(Cc1ccco1)N1C[C@H]2CCC[C@@]2(COc2cccnc2)C1 | -109 |
| CCc1ncc(C(=O)N2CCN(c3cnn(C)c(=O)c3)CC2)cn1 | -8.3 |
| CCCn1ccc2ccc(NC(=O)N(C)CCOC)cc21 | 1.31 |
| O=C(CCn1c(C(F)(F)F)cc2cccnc21)N1CCOCC1 | -22.6 |
| COCC1CN(S(=O)(=O)c2cccc(F)c2)Cc2nccn2C1 (configuration not stated) | -103 |
| Cc1cc(C(=O)N2CCNC(=O)CC2)c(C)n1CC(F)(F)F | 1.88 |
| O=C(C1CCCC1)N1CCC(c2ncc3c(n2)CCNC3)C1 (configuration not stated) | -15.3 |
| Cn1cc(N2CCCC(SCc3ccco3)C2=O)cn1 (configuration not stated) | 17.3 |
| COc1ccc(C(=O)NC2COc3ccccc3C2)cc1OCC(=O)O (configuration not stated) | -2.18 |
| O=C(CN1CCCC1COc1ccccc1)NCc1ccccn1 (configuration not stated) | -0.764 |
